Measurements taken from ChEMBL document CHEMBL1123442 (J Med Chem, 1986).
The source made the active and inactive calls. The calls are words filed in the database; no cut-off is given here.

Tests used:
P388 [1] = assay: In vivo for antitumor activity against P388 leukemia.; assay type: functional, Mus musculus
Method in brief: (§1)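 Mice given 10^6 P388 leukemia cells intraperitoneally, then drug intraperitoneally in 0.1 mL 30% v/v ethanol-water on days 1, 5 and 9. D50 (mg/kg per day giving 50% ILS) read from dose-response graph. ILS at optimal dose versus untreated controls. Long-term survival counted at 30 days.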

HCT-8 = assay: In vitro for cytotoxicity against human colon tumor cells (HCT-8) in culture; assay type: functional, cell-based
P388 [2] = assay: In vivo for antitumor activity against P388 leukemia; assay type: functional, Mus musculus; method in brief: as §1
[3] = system: Lewis lung carcinoma cell line; assay: In vivo for antitumor activity against Lewis lung carcinoma; assay type: functional, Mus musculus
Method in brief: (§2)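 Mice inoculated intravenously with 10^6 Lewis lung carcinoma cells, then drug intraperitoneally in 0.1 mL 30% v/v ethanol-water on days 5, 9 and 13. D50 (mg/kg per day for 50% ILS) taken from dose-response graph. ILS at optimal dose versus untreated tumor-bearing controls. Survivors counted at 40 days.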

poly[d(A-T)] = assay: Binding constant relative to amsacrine (Δlog K) for DNA binding by ethidium bromide displacement; details: Bos taurus
[4] = system: Lewis lung carcinoma cell line; assay: Evaluated in vivo for antitumor activity against Lewis lung carcinoma; i denotes Inactive; assay type: functional, organism-based; details: Mus musculus; method in brief: as §2
L1210 = assay: In vitro for cytotoxicity against murine leukemia cells (L1210); assay type: functional, cell-based; details: Mus musculus
[5] = system: Lewis lung carcinoma cell line; assay: Evaluated in vivo for antitumor activity against Lewis lung carcinoma; g denotes ILS of 50% could not be reached at any dose level; assay type: functional, organism-based; details: Mus musculus; method in brief: as §2
[6] = system: Lewis lung carcinoma cell line; assay: Evaluated in vivo for antitumor activity against Lewis lung carcinoma; assay type: functional, Mus musculus; method in brief: as §2
P388 [7] = assay: Evaluated in vivo for antitumor activity against P388 leukemia; g denotes ILS of 50% could not be reached at any dose level; assay type: functional, organism-based; details: Mus musculus; method in brief: as §1

Row | Δlog K (poly[d(A-T)]) | Structure (SMILES) | OD (P388 [1]) [mg/kg] | IC50 (HCT-8) [nM] | D50 (P388 [2]) [mg/kg] | ILSmax (P388 [2]) [%] | OD [3] [mg/kg] | ILSmax [4] | IC50 (L1210) [nM] | D50 [5] | ILSmax [3] [%] | ILS max [4] | D50 [6] [mg/kg] | D50 (P388 [7])
1 | 6.72 | CNc1cc(NS(C)(=O)=O)ccc1Nc1c2ccccc2nc2cc([N+](=O)[O-])ccc12 | 5.9 | 140 | 3 | 70 | 8.9 | inactive | 110 | ILS of 50% could not be reached |  |  |  | 
2 | 6.71 | CNc1cc(NS(C)(=O)=O)ccc1Nc1c2ccccc2nc2cc(C)ccc12 | 8.9 | 59 | 3.5 | 88 | 8.9 |  | 19 | ILS of 50% could not be reached | 41 |  |  | 
3 | 7.46 | CNc1cc(NS(C)(=O)=O)ccc1Nc1c2ccccc2nc2c1ccc1ccccc12 | 45 | 400 | 45 | 50 | 20 | inactive | 189 | ILS of 50% could not be reached |  |  |  | 
4 | 6.42 | CNc1cc(NS(C)(=O)=O)ccc1Nc1c2ccccc2nc2cc(I)ccc12 | 45 | 79 | 10 | 70 | 30 |  | 29 | ILS of 50% could not be reached |  | inactive |  | 
5 | 6.99 | CNc1cc(NS(C)(=O)=O)ccc1Nc1c2ccccc2nc2cc(Br)ccc12 | 66 | 140 | 5 | 136 | 20 |  | 38 | ILS of 50% could not be reached | 49 |  |  | 
6 |  | CNc1cc(NS(C)(=O)=O)ccc1Nc1c2ccc(Br)cc2nc2c(OC)cccc12 | 65 | 150 | 9 | 174 | 65 |  | 41 |  | 111 |  | 40 | 
7 | 6.92 | CNC(=O)c1cccc2c(Nc3ccc(NS(C)(=O)=O)cc3NC)c3cccc(OC)c3nc12 | 65 | > 1000 | 30 | 148 | 65 |  | 320 | ILS of 50% could not be reached | 34 |  |  | 
8 |  | CNc1cc(NS(C)(=O)=O)ccc1Nc1c2ccc(F)cc2nc2c(OC)cccc12 | 65 | 370 | 20 | 100 | 65 |  | 200 |  | 85 |  | 45 | 
9 | 5.57 | CNc1cc(NS(C)(=O)=O)ccc1Nc1c2ccccc2nc2c(C(=O)NCC(N)=O)cccc12 | 68 | > 104 | 45 | 87 | 45 | inactive | 3500 | ILS of 50% could not be reached |  |  |  | 
10 | 6.28 | CNc1cc(NS(C)(=O)=O)ccc1Nc1c2ccccc2nc2c(C(N)=O)cccc12 | 45 | 2800 | 25 | 109 | 30 | inactive | 560 | ILS of 50% could not be reached |  |  |  | 
11 | 6.79 | CNC(=O)c1cccc2c(Nc3ccc(NS(C)(=O)=O)cc3NC)c3ccc(Cl)cc3nc12 | 45 | 1900 | 30 | 61 | 30 | inactive | 110 | ILS of 50% could not be reached |  |  |  | 
12 | 5.89 | CNc1cc(NS(C)(=O)=O)ccc1Nc1c2ccccc2nc2ccc(C)cc12 | 100 | 1700 | 55 | 8 | 100 |  | 550 | ILS of 50% could not be reached | 200 |  |  | 
13 |  | CNc1cc(NS(C)(=O)=O)ccc1Nc1c2ccccc2nc2c(Cl)cccc12 | 100 | 740 | 65 | 64 | 100 |  | 690 |  | 59 |  | 80 | 
14 |  | CNc1cc(NS(C)(=O)=O)ccc1Nc1c2ccc(C)cc2nc2c(OC)cccc12 | 13.3 | 70 | 5.5 | 122 | 20 |  | 65 |  | 194 |  | 10 | 
15 |  | CNc1cc(NS(C)(=O)=O)ccc1Nc1c2ccc(C)cc2nc2c(C)cccc12 | 5.9 | 24 | 2 | 92 | 5.9 |  | 19 |  | 93 |  | 4.2 | 
16 |  | CNc1cc(NS(C)(=O)=O)ccc1Nc1c2ccccc2nc2c(F)cccc12 | 45 | 690 | 20 | 152 | 65 |  | 400 |  | 55 |  | 60 | 
17 |  | CNc1cc(NS(C)(=O)=O)ccc1Nc1c2ccc(Cl)cc2nc2c(C)cccc12 | 13.3 | 73 | 5 | 128 | 30 |  | 15 |  | 126 |  | 8 | 
18 |  | CNc1cc(NS(C)(=O)=O)ccc1Nc1c2ccccc2nc2c(OC)cccc12 | 45 | 140 | 5 | 170 | 45 |  | 130 |  | 153 |  | 19 | 
19 |  | CNC(=O)c1cccc2c(Nc3ccc(NS(C)(=O)=O)cc3NC)c3cccc(C)c3nc12 | 13.3 | 353 | 6 | 94 | 30 |  | 82 |  | 62 |  | 25 | 
20 |  | CNc1cc(NS(C)(=O)=O)ccc1Nc1c2ccccc2nc2c(C)cccc12 | 13.3 | 79 | 3 | 157 | 20 |  | 53 |  | 139 |  | 8.9 | 
21 |  | CNC(=O)c1cccc2c(Nc3ccc(NS(C)(=O)=O)cc3NC)c3ccccc3nc12 | 65 | 1800 | 30 | 82 | 45 |  | 56 |  | 91 |  | 6.8 | 
22 |  | CNc1cc(NS(C)(=O)=O)ccc1Nc1c2ccccc2nc2cc(OC)ccc12 | 8.9 | 180 | 4.5 | 132 | 20 |  | 35 |  | 75 |  | 15 | 
23 |  | CNc1cc(NS(C)(=O)=O)ccc1Nc1c2ccccc2nc2cc(Cl)ccc12 | 30 | 170 | 10 | 149 | 20 |  | 24 |  | 98 |  | 15 | 
24 |  | COc1cc(NS(C)(=O)=O)ccc1Nc1c2ccccc2nc2ccccc12 [AMSACRINE] |  |  |  |  |  |  |  | ILS of 50% could not be reached |  |  |  | 
25 | 6.75 | CNC(=O)c1ccc(Cl)c2c(Nc3ccc(NS(C)(=O)=O)cc3NC)c3ccccc3nc12 | 150 | 4800 |  | 38 |  |  | > 1600 |  |  |  |  | ILS of 50% could not be reached

Row | Structure (SMILES) | Δlog K (poly[d(A-T)]) | OD (P388 [1]) [mg/kg] | IC50 (HCT-8) [nM] | D50 (P388 [2]) [mg/kg] | ILSmax (P388 [2]) [%] | OD [3] [mg/kg] | ILSmax [4] | IC50 (L1210) [nM] | D50 [5] | ILSmax [3] [%] | ILS max [4] | D50 [6] [mg/kg] | D50 (P388 [7])
26 | CNc1cc(NS(C)(=O)=O)ccc1Nc1c2ccc(Br)cc2nc2c(C)cccc12 | 7.27 | 13.3 | 49 | 7 | 122 | 13.3 |  | 21 | ILS of 50% could not be reached | 34 |  |  | 
27 | CNc1ccc2c(Nc3ccc(NS(C)(=O)=O)cc3NC)c3ccccc3nc2c1 | 7.53 | 2.6 | 810 | 0.2 | 208 | 2.6 | inactive | 5.8 | ILS of 50% could not be reached |  |  |  | 
28 | CNc1cc(NS(C)(=O)=O)ccc1Nc1c2ccccc2nc2cc(NC(=O)OC)ccc12 | 7.21 | 13.3 | 715 | 1.5 | 135 | 8.9 | inactive | 76 | ILS of 50% could not be reached |  |  |  | 
